Results reported in ChEMBL document CHEMBL5724801, “EUbOPEN Chemogenomics Library - Multiplex” (2024).
Several values for one entry are separate records, joined by “and”; a condition that tells them apart may be missing. Identical values can stand only once.

Test system: U2OS
Experiment: Multiplex assay against U2OS
Type: toxicity, cell-based
Settings: human
Summary of the method: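 Four dyes were applied at seeding to live cells: Hoechst33342, BioTracker Green Microtubule Cytoskeleton Dye, MitoTracker Red and Annexin V Alexa Fluor 680. Imaging after compound addition used a CQ1 microscope at 37°C and 5% CO2. CellPathfinder machine-learning gating then sorted cells into Hoechst high-intensity objects or normal cells, normal cells into healthy, pyknosed or fragmented nuclei, and pyknosed cells into mitotic or apoptotic, with tubulin, mitochondrial-mass and membrane-permeability phenotypes given as per cents of healthy-nucleus cells.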

[1] = 12 h, 1 µM, compound concentration 1 uM
[2] = 12 h, 10 µM, compound concentration 10 uM
[3] = 24 h, 1 µM, compound concentration 1 uM
[4] = 24 h, 10 µM, compound concentration 10 uM
[5] = 48 h, 1 µM, compound concentration 1 uM
[6] = 48 h, 10 µM, compound concentration 10 uM

## Cc1noc(C)c1-c1cnc2c(-c3ccc(C(=O)O)cc3)cn([C@@H](C)c3ccccn3)c2c1 [PLX-51107]
[1]
  Population Apoptotic (%): 28.33% and 48.15%
  Population Fragmented Nuclei (%): 2.1% and 1.04%
  Population Healthy Nuclei (%): 85.32% and 84.97%
  Population Hoechst High Intensity Objects (%): 0%
  Population Membrane Permeable-Phenotype (%): 0.25% and 4.88%
  Population Mitochondria Different-Phenotype (%): 0% and 5.49%
  Population Mitotic Cells (%): 71.67% and 51.85%
  Population Normal (%): 100%
  Population Pyknosed Nuclei (%): 12.58% and 13.99%
  Population Tubulin-Different-Phenotype (%): 0.74% and 3.05%
  Total Cell Count: 477 and 193
[2]
  Population Apoptotic (%): 30.77% and 33.33%
  Population Fragmented Nuclei (%): 2.92% and 1.9%
  Population Healthy Nuclei (%): 82.47% and 82.91%
  Population Hoechst High Intensity Objects (%): 0%
  Population Membrane Permeable-Phenotype (%): 1.36% and 3.05%
  Population Mitochondria Different-Phenotype (%): 0.27% and 7.63%
  Population Mitotic Cells (%): 69.23% and 66.67%
  Population Normal (%): 100%
  Population Pyknosed Nuclei (%): 14.61% and 15.19%
  Population Tubulin-Different-Phenotype (%): 1.36% and 1.53%
  Total Cell Count: 445 and 158
[3]
  Population Apoptotic (%): 32.76% and 59.26%
  Population Fragmented Nuclei (%): 3.22% and 5.11%
  Population Healthy Nuclei (%): 87.88% and 85.04%
  Population Hoechst High Intensity Objects (%): 0%
  Population Membrane Permeable-Phenotype (%): 0.52% and 4.29%
  Population Mitochondria Different-Phenotype (%): 0.35% and 3.86%
  Population Mitotic Cells (%): 67.24% and 40.74%
  Population Normal (%): 100%
  Population Pyknosed Nuclei (%): 8.9% and 9.85%
  Population Tubulin-Different-Phenotype (%): 0.52% and 2.15%
  Total Cell Count: 652 and 274
[4]
  Population Apoptotic (%): 43.37% and 43.48%
  Population Fragmented Nuclei (%): 5.51% and 6.04%
  Population Healthy Nuclei (%): 79.23% and 81.32%
  Population Hoechst High Intensity Objects (%): 0%
  Population Membrane Permeable-Phenotype (%): 0.93% and 2.7%
  Population Mitochondria Different-Phenotype (%): 0% and 4.73%
  Population Mitotic Cells (%): 56.63% and 56.52%
  Population Normal (%): 100%
  Population Pyknosed Nuclei (%): 15.26% and 12.64%
  Population Tubulin-Different-Phenotype (%): 0.46% and 0.68%
  Total Cell Count: 544 and 182
[5]
  Population Apoptotic (%): 51.49% and 72.73%
  Population Fragmented Nuclei (%): 10.29% and 4.03%
  Population Healthy Nuclei (%): 80.83% and 86.62%
  Population Hoechst High Intensity Objects (%): 0%
  Population Membrane Permeable-Phenotype (%): 0.44% and 2.21%
  Population Mitochondria Different-Phenotype (%): 0.11% and 1.47%
  Population Mitotic Cells (%): 48.51% and 27.27%
  Population Normal (%): 100%
  Population Pyknosed Nuclei (%): 8.88% and 9.34%
  Population Tubulin-Different-Phenotype (%): 0.44% and 1.47%
  Total Cell Count: 1137 and 471
[6]
  Population Apoptotic (%): 58.54% and 60.87%
  Population Fragmented Nuclei (%): 17.75% and 9.91%
  Population Healthy Nuclei (%): 65.96% and 70.26%
  Population Hoechst High Intensity Objects (%): 0%
  Population Membrane Permeable-Phenotype (%): 0.6% and 1.84%
  Population Mitochondria Different-Phenotype (%): 0% and 2.45%
  Population Mitotic Cells (%): 41.46% and 39.13%
  Population Normal (%): 100%
  Population Pyknosed Nuclei (%): 16.29% and 19.83%
  Population Tubulin-Different-Phenotype (%): 1.2% and 0.61%

## Cc1cc(-c2ccc3c(c2)CC[C@H]3N2CC3(CCN(C(=O)Cc4cn5cc(C)sc5n4)CC3)C2)ncn1 [PF-5190457]
[1]
  Population Apoptotic (%): 82% and 63%
  Population Fragmented Nuclei (%): 24% and 21%
  Population Healthy Nuclei (%): 65% and 66%
  Population Hoechst High Intensity Objects (%): 1% and 0%
  Population Membrane Permeable-Phenotype (%): 7% and 4%
  Population Mitochondria Different-Phenotype (%): 3%
  Population Mitotic Cells (%): 17% and 36%
  Population Normal (%): 98% and 100%
  Population Pyknosed Nuclei (%): 9% and 11%
  Population Tubulin-Different-Phenotype (%): 4% and 3%
  Total Cell Count: 239 and 93
[2]
  Population Apoptotic (%): 61% and 71%
  Population Fragmented Nuclei (%): 18% and 14%
  Population Healthy Nuclei (%): 66% and 74%
  Population Hoechst High Intensity Objects (%): 2% and 1%
  Population Membrane Permeable-Phenotype (%): 7% and 8%
  Population Mitochondria Different-Phenotype (%): 5% and 10%
  Population Mitotic Cells (%): 38% and 28%
  Population Normal (%): 97% and 98%
  Population Pyknosed Nuclei (%): 14% and 11%
  Population Tubulin-Different-Phenotype (%): 5% and 6%
  Total Cell Count: 238 and 126
[3]
  Population Apoptotic (%): 69% and 33%
  Population Fragmented Nuclei (%): 25% and 21%
  Population Healthy Nuclei (%): 66% and 76%
  Population Hoechst High Intensity Objects (%): 1% and 0%
  Population Membrane Permeable-Phenotype (%): 8% and 6%
  Population Mitochondria Different-Phenotype (%): 3% and 1%
  Population Mitotic Cells (%): 30% and 66%
  Population Normal (%): 98% and 99%
  Population Pyknosed Nuclei (%): 8% and 2%
  Population Tubulin-Different-Phenotype (%): 5% and 2%
  Total Cell Count: 282 and 126
[4]
  Population Apoptotic (%): 67% and 84%
  Population Fragmented Nuclei (%): 18%
  Population Healthy Nuclei (%): 72% and 69%
  Population Hoechst High Intensity Objects (%): 2% and 1%
  Population Membrane Permeable-Phenotype (%): 3% and 11%
  Population Mitochondria Different-Phenotype (%): 0% and 8%
  Population Mitotic Cells (%): 32% and 15%
  Population Normal (%): 97% and 98%
  Population Pyknosed Nuclei (%): 9% and 12%
  Population Tubulin-Different-Phenotype (%): 1% and 4%
  Total Cell Count: 295 and 154
[5]
  Population Apoptotic (%): 84% and 66%
  Population Fragmented Nuclei (%): 20% and 16%
  Population Healthy Nuclei (%): 71% and 78%
  Population Hoechst High Intensity Objects (%): 0% and 2%
  Population Membrane Permeable-Phenotype (%): 7% and 4%
  Population Mitochondria Different-Phenotype (%): 4% and 2%
  Population Mitotic Cells (%): 15% and 33%
  Population Normal (%): 99% and 97%
  Population Pyknosed Nuclei (%): 8% and 5%
  Population Tubulin-Different-Phenotype (%): 4% and 2%
  Total Cell Count: 402 and 184
[6]
  Population Apoptotic (%): 74% and 76%
  Population Fragmented Nuclei (%): 16% and 18%
  Population Healthy Nuclei (%): 71%
  Population Hoechst High Intensity Objects (%): 3%
  Population Membrane Permeable-Phenotype (%): 5% and 11%
  Population Mitochondria Different-Phenotype (%): 2% and 6%
  Population Mitotic Cells (%): 25% and 23%
  Population Normal (%): 96%
  Population Pyknosed Nuclei (%): 12% and 10%
  Population Tubulin-Different-Phenotype (%): 3% and 4%
  Total Cell Count: 389 and 217
